The text below walks through data of ChEMBL document CHEMBL1914320, “C4-alkylthiols with activity against Moraxella catarrhalis and Mycobacterium tuberculosis” (Bioorg Med Chem, 2011).

In assay [1] the test system is Moraxella catarrhalis. Nature of the assay: Antibacterial activity against beta-lactamase producing Moraxella catarrhalis isolate 4 at 10 ug/disc after overnight incubation by disc diffusion assay. In kind it is functional. The note with it: for zone of inhibition at 10 µg/disc: read-out: IZ. In a few lines: (§1)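 Isolates were held at −80 °C. Five colonies were suspended in Mueller-Hinton broth to a 0.5 McFarland density and swabbed onto MH agar. Discs carried 10 μg compound, applied in methanol and dried at room temperature. Plates were incubated overnight at 37 °C, and the zone of inhibition was measured in mm from the disc edge. Controls were methanol-only and penicillin discs. Run blinded, in triplicate.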

The test system of assay [2] is Enterococcus faecalis. Nature of the assay: Antibacterial activity against non-beta-lactamase producing Enterococcus faecalis ATCC 29212 after 48 hrs by microdilution broth method. Format: functional, organism-based. In a few lines: (§2)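 Broth microdilution followed CLSI guidelines. Compound was dissolved in 95% ethanol, diluted at least 10-fold into Mueller-Hinton broth, then serially two-fold diluted from 500 to 15.6 μg/mL. Actively growing culture was added at 5 × 10^5 cells/mL. Plates ran 48 h at 37 °C, scored for visible growth at 24 and 48 h. MIC was the lowest concentration without growth. For MBC, 10 μL from each clear well was plated on MH agar. Controls were ethanol and penicillin. Triplicate.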

The test system of assay [3] is Staphylococcus aureus. Nature of the assay: Antibacterial activity against non-beta-lactamase producing Staphylococcus aureus ATCC 25923 after 48 hrs by microdilution broth method. In kind it is functional, organism-based. An outline of the steps:
as §2

For assay [4], the system named is Pseudomonas aeruginosa. Nature of the assay: Antibacterial activity against non-beta-lactamase producing Pseudomonas aeruginosa ATCC 27853 at 10 ug/disc after overnight incubation by disc diffusion assay. In kind it is functional, organism-based. An outline of the steps: as §1
Assay [5] deals with Enterococcus faecalis. Nature of the assay: Antibacterial activity against non-beta-lactamase producing Enterococcus faecalis ATCC 29212 at 10 ug/disc after overnight incubation by disc diffusion assay. Format: functional, organism-based. In a few lines:
as §1

Assay [6] concerns Escherichia coli. Nature of the assay: Antibacterial activity against non-beta-lactamase producing Escherichia coli ATCC 25922 after 48 hrs by microdilution broth method. In kind it is functional, organism-based. In a few lines: as §2
Assay [7] concerns Staphylococcus aureus. Nature of the assay: Antibacterial activity against non-beta-lactamase producing Staphylococcus aureus ATCC 25923 at 10 ug/disc after overnight incubation by disc diffusion assay. Format: functional, organism-based. In a few lines:
as §1

Assay [8] deals with Moraxella catarrhalis. Nature of the assay: Antibacterial activity against beta-lactamase producing Moraxella catarrhalis isolate 5 at 10 ug/disc after overnight incubation by disc diffusion assay. In kind it is functional. The following applies: for zone of inhibition at 10 µg/disc: read-out: IZ. An outline of the steps: as §1
In assay [9] the test system is Moraxella catarrhalis. Nature of the assay: Antibacterial activity against beta-lactamase producing Moraxella catarrhalis isolate 3 at 10 ug/disc after overnight incubation by disc diffusion assay. In kind it is functional. An outline of the steps: as §1
Assay [10] has as its system Moraxella catarrhalis. Nature of the assay: Antibacterial activity against beta-lactamase producing Moraxella catarrhalis isolate 2 at 10 ug/disc after overnight incubation by disc diffusion assay. Format: functional. The following applies: for zone of inhibition at 10 µg/disc: read-out: IZ. An outline of the steps:
as §1

Assay [11] relates to Escherichia coli. Nature of the assay: Antibacterial activity against non-beta-lactamase producing Escherichia coli ATCC 25922 at 10 ug/disc after overnight incubation by disc diffusion assay. Format: functional, organism-based. In a few lines:
as §1

The test system of assay [12] is Moraxella catarrhalis. Nature of the assay: Antibacterial activity against beta-lactamase producing Moraxella catarrhalis isolate 1 at 10 ug/disc after overnight incubation by disc diffusion assay. The following applies: for zone of inhibition at 10 µg/disc: read-out: IZ. In kind it is functional. An outline of the steps:
as §1

In assay [13] the test system is Pseudomonas aeruginosa. Nature of the assay: Antibacterial activity against non-beta-lactamase producing Pseudomonas aeruginosa ATCC 27853 after 48 hrs by microdilution broth method. Format: functional, organism-based. An outline of the steps:
as §2

Assay [14] relates to Moraxella catarrhalis. Nature of the assay: Antibacterial activity against beta-lactamase producing Moraxella catarrhalis isolate 3 at 500 ug/ml after overnight incubation by disc diffusion assay. In kind it is functional, organism-based.
Assay [15] deals with Moraxella catarrhalis. Nature of the assay: Antibacterial activity against beta-lactamase producing Moraxella catarrhalis isolate 6 at 500 ug/ml after overnight incubation by disc diffusion assay. Format: functional, organism-based.
For assay [16], the system named is Moraxella catarrhalis. Nature of the assay: Antibacterial activity against beta-lactamase producing Moraxella catarrhalis isolate 2 at 500 ug/ml after overnight incubation by disc diffusion assay. Format: functional, organism-based.
The subject of assay [17] is Moraxella catarrhalis. Nature of the assay: Antibacterial activity against beta-lactamase producing Moraxella catarrhalis isolate 5 at 500 ug/ml after overnight incubation by disc diffusion assay. In kind it is functional, organism-based.
Assay [18] relates to Moraxella catarrhalis. Nature of the assay: Antibacterial activity against beta-lactamase producing Moraxella catarrhalis isolate 4 at 500 ug/ml after overnight incubation by disc diffusion assay. In kind it is functional, organism-based.
For assay [19], the system named is Mycobacterium tuberculosis. Nature of the assay: Antimycobacterial activity against wild type Mycobacterium tuberculosis H37Rv at 200 ug/ml by Alamar blue assay. Format: functional, organism-based.

SMILES strings stand for the structures. Calls of active or inactive are those of the source. No cut-off for these calls is given here.

In the case of `CCC(S)(CC)CO`, the zone of inhibition at 10 µg/disc in the assay on Moraxella catarrhalis [1] is 3 mm; in the assay with Moraxella catarrhalis [8] it was 12 mm; in the assay on Moraxella catarrhalis [10], 3 mm; with Moraxella catarrhalis [12] it was 5 mm. The outcome with Enterococcus faecalis [2], with Staphylococcus aureus [3], with Pseudomonas aeruginosa [4], in the assay with Enterococcus faecalis [5], in the assay on Escherichia coli [6] and in the assay on Staphylococcus aureus [7] was inactive. Besides, the result in the assay with Escherichia coli [11] and in the assay with Pseudomonas aeruginosa [13] was inactive. Further, the “inhibition zone (IZ)” value with Moraxella catarrhalis [9] is “inactive”.
For the compound `O=C1CC(Sc2ccccc2)N1S(=O)(=O)O` (racemic), the “inhibition zone (IZ)” value in the assay on Moraxella catarrhalis [1], with Moraxella catarrhalis [8], in the assay on Moraxella catarrhalis [9], with Moraxella catarrhalis [10] and with Moraxella catarrhalis [12] was “inactive” each time. For the same compound, the outcome with Enterococcus faecalis [2], with Staphylococcus aureus [3], with Pseudomonas aeruginosa [4], with Enterococcus faecalis [5], in the assay on Escherichia coli [6] and with Staphylococcus aureus [7] was inactive. Besides, the result in the assay on Escherichia coli [11] and with Pseudomonas aeruginosa [13] was inactive.
With `O=C1CC(SCCO)N1` (racemic), the outcome with Enterococcus faecalis [2], in the assay with Staphylococcus aureus [3], with Pseudomonas aeruginosa [4], in the assay with Enterococcus faecalis [5], with Escherichia coli [6] and in the assay with Staphylococcus aureus [7] was inactive. Moreover, the outcome in the assay with Escherichia coli [11] and in the assay with Pseudomonas aeruginosa [13] was inactive. Also, the “antibacterial activity (active/not active)” value with Moraxella catarrhalis [14], with Moraxella catarrhalis [15], in the assay on Moraxella catarrhalis [16], in the assay on Moraxella catarrhalis [17] and in the assay on Moraxella catarrhalis [18] was “inactive” throughout. In assay [19], the “antimycobacterial activity (active/not active)” value was “inactive”.
For the compound `O=C1CC(Sc2ccc(S)cc2)N1S(=O)(=O)O` (racemic), the result in the assay on Enterococcus faecalis [2], with Staphylococcus aureus [3], with Pseudomonas aeruginosa [4], in the assay on Enterococcus faecalis [5], with Escherichia coli [6] and with Staphylococcus aureus [7] was inactive. Besides, the result in the assay on Escherichia coli [11] and in the assay on Pseudomonas aeruginosa [13] was inactive. Moreover, the “antibacterial activity (active/not active)” value in the assay with Moraxella catarrhalis [14], with Moraxella catarrhalis [15], with Moraxella catarrhalis [16], with Moraxella catarrhalis [17] and in the assay with Moraxella catarrhalis [18] was “Active” each time. The “antimycobacterial activity (active/not active)” value in assay [19] was “Active”.
With `CCC(C=O)(CC)SSC(C=O)(CC)CC`, the zone of inhibition at 10 µg/disc in the assay on Moraxella catarrhalis [1] was 5 mm; with Moraxella catarrhalis [8], 10 mm; in the assay on Moraxella catarrhalis [10], 10 mm; with Moraxella catarrhalis [12] it was 10 mm. The outcome with Enterococcus faecalis [2], with Staphylococcus aureus [3], with Pseudomonas aeruginosa [4], in the assay with Enterococcus faecalis [5], in the assay on Escherichia coli [6] and in the assay on Staphylococcus aureus [7] was inactive. Besides, the result in the assay on Escherichia coli [11] and in the assay on Pseudomonas aeruginosa [13] was inactive. Also, the “inhibition zone (IZ)” value with Moraxella catarrhalis [9] is “inactive”.
